Data as given in ChEMBL document CHEMBL3588763, “Styryl-N-phenyl-N'-(2-chloroethyl)ureas and styrylphenylimidazolidin-2-ones as new potent microtubule-disrupting agents using combretastatin A-4 as model” (Eur J Med Chem, 2015).
Calls of active or inactive are those of the source. No cut-off for these calls is given here.

Legend:
M21 [1] = assay: Antiproliferative activity against human M21 cells assessed as cell growth inhibition after 48 hrs by sulforhodamine B assay; format: functional, cell-based; conditions: M21, 48 h
Method in brief: (§1)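 NCI-style SRB screen with minor changes. Cells seeded per well in DMEM with 5% FBS: HT-29 4.0 x 10^3, M21 3.0 x 10^3, MCF-7 2.5 x 10^3, HT-1080 2.5 x 10^3. After 24 h, serially diluted drug was added at 50 µM to 1 nM final, DMSO <0.5%, for 48 h. Fixed with cold TCA, stained with SRB, read at 530–568 nm against plates fixed on treatment day. At least two experiments in triplicate, CV <10%.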

MCF7 = assay: Antiproliferative activity against human MCF7 cells assessed as cell growth inhibition after 48 hrs by sulforhodamine B assay; format: functional, cell-based; conditions: MCF7, 48 h; method in brief: as §1
[2] = Antiproliferative activity against human HT1080 cells assessed as cell growth inhibition after 48 hrs by sulforhodamine B assay; format: functional, cell-based; conditions: HT-1080, 48 h
HT-29 = assay: Antiproliferative activity against human HT-29 cells assessed as cell growth inhibition after 48 hrs by sulforhodamine B assay; format: functional, cell-based; conditions: HT-29, 48 h; method in brief: as §1
[3] = biological target: T1, Tubulin beta (Homo sapiens) (UniProt P68371+Q9H4B7+Q13509+P04350+Q3ZCM7+P07437+Q13885+Q9BVA1+Q9BUF5+A6NNZ2); assay: Binding affinity to Tubulin beta in human M21 cells assessed as tubulin acylation at 3100 nM after 24 hrs by electrophoretic mobility shift assay; format: cell-based
[4] = biological target: T1, Tubulin beta (Homo sapiens); assay: Binding affinity to Tubulin beta in human M21 cells assessed as tubulin acylation at 1500 nM after 24 hrs by electrophoretic mobility shift assay; format: cell-based
M21 [5] = assay: Induction of cell cycle arrest in human M21 cells assessed as cells accumulation at G0/G1 phase at 3100 nM after 24 hrs by flow cytometry (reference value: 54.5%); format: functional
M21 [6] = assay: Induction of cell cycle arrest in human M21 cells assessed as cells accumulation at subG1 phase at 3100 nM after 24 hrs by flow cytometry (reference value: 1.2%); format: functional
M21 [7] = assay: Induction of cell cycle arrest in human M21 cells assessed as cells accumulation at S phase at 3100 nM after 24 hrs by flow cytometry (reference value: 22.2%); format: functional
M21 [8] = assay: Induction of microtubule depolymerization and cytoskeleton disruption in human M21 cells at 3100 nM after 16 hrs by immunofluorescence assay
M21 [9] = assay: Induction of cell cycle arrest in human M21 cells assessed as cells accumulation at G2/M phase at 3100 nM after 24 hrs by flow cytometry (reference value: 22.1%); format: functional
M21 [10] = assay: Induction of cell cycle arrest in human M21 cells assessed as cells accumulation at G2/M phase at 10 nM after 24 hrs by flow cytometry (reference value: 22.1%); format: functional
M21 [11] = assay: Induction of microtubule depolymerization and cytoskeleton disruption in human M21 cells at 10 nM after 16 hrs by immunofluorescence assay
M21 [12] = assay: Induction of cell cycle arrest in human M21 cells assessed as cells accumulation at S phase at 10 nM after 24 hrs by flow cytometry (reference value: 22.2%); format: functional
M21 [13] = assay: Induction of cell cycle arrest in human M21 cells assessed as cells accumulation at G0/G1 phase at 10 nM after 24 hrs by flow cytometry (reference value: 54.5%); format: functional
M21 [14] = assay: Induction of cell cycle arrest in human M21 cells assessed as cells accumulation at subG1 phase at 10 nM after 24 hrs by flow cytometry (reference value: 1.2%); format: functional
M21 [15] = assay: Induction of microtubule depolymerization and cytoskeleton disruption in human M21 cells at 63 nM after 16 hrs by immunofluorescence assay
M21 [16] = assay: Induction of cell cycle arrest in human M21 cells assessed as cells accumulation at G0/G1 phase at 63 nM after 24 hrs by flow cytometry (reference value: 54.5%); format: functional
[17] = biological target: T1, Tubulin beta (Homo sapiens); assay: Inhibition of N,N-ethylene-bis(iodoacetamide) binding to Tubulin beta colchicines-binding site in human M21 cells assessed as adduct formation at 2500 nM by Western blot analysis; format: cell-based
M21 [18] = assay: Induction of cell cycle arrest in human M21 cells assessed as cells accumulation at G2/M phase at 63 nM after 24 hrs by flow cytometry (reference value: 22.1%); format: functional
M21 [19] = assay: Induction of cell cycle arrest in human M21 cells assessed as cells accumulation at subG1 phase at 63 nM after 24 hrs by flow cytometry (reference value: 1.2%); format: functional
[20] = biological target: T1, Tubulin beta (Homo sapiens); assay: Inhibition of N,N-ethylene-bis(iodoacetamide) binding to Tubulin beta colchicines-binding site in human M21 cells assessed as adduct formation at 910 nM by Western blot analysis; format: cell-based
M21 [21] = assay: Induction of cell cycle arrest in human M21 cells assessed as cells accumulation at S phase at 63 nM after 24 hrs by flow cytometry (reference value: 22.2%); format: functional
[22] = biological target: T1, Tubulin beta (Homo sapiens); assay: Inhibition of N,N-ethylene-bis(iodoacetamide) binding to Tubulin beta colchicines-binding site in human M21 cells assessed as adduct formation at 410 nM by Western blot analysis; format: cell-based
[23] = biological target: T1, Tubulin beta (Homo sapiens); assay: Inhibition of N,N-ethylene-bis(iodoacetamide) binding to Tubulin beta colchicines-binding site in human M21 cells assessed as adduct formation at 100000 nM by Western blot analysis; format: cell-based
M21 [24] = assay: Induction of cell cycle arrest in human M21 cells assessed as cells accumulation at G2/M phase at 4100 nM after 24 hrs by flow cytometry (reference value: 22.1%); format: functional
M21 [25] = assay: Induction of microtubule depolymerization and cytoskeleton disruption in human M21 cells at 4100 nM after 16 hrs by immunofluorescence assay
M21 [26] = assay: Induction of cell cycle arrest in human M21 cells assessed as cells accumulation at G0/G1 phase at 4100 nM after 24 hrs by flow cytometry (reference value: 54.5%); format: functional
[27] = biological target: T1, Tubulin beta (Homo sapiens); assay: Binding affinity to Tubulin beta in human M21 cells assessed as tubulin acylation at 8200 nM after 24 hrs by electrophoretic mobility shift assay
M21 [28] = assay: Induction of cell cycle arrest in human M21 cells assessed as cells accumulation at S phase at 4100 nM after 24 hrs by flow cytometry (reference value: 22.2%); format: functional
M21 [29] = assay: Induction of cell cycle arrest in human M21 cells assessed as cells accumulation at subG1 phase at 4100 nM after 24 hrs by flow cytometry (reference value: 1.2%); format: functional
M21 [30] = assay: Induction of cell cycle arrest in human M21 cells assessed as cells accumulation at G2/M phase at 46 nM after 24 hrs by flow cytometry (reference value: 22.1%); format: functional
M21 [31] = assay: Induction of cell cycle arrest in human M21 cells assessed as cells accumulation at S phase at 46 nM after 24 hrs by flow cytometry (reference value: 22.2%); format: functional
M21 [32] = assay: Induction of cell cycle arrest in human M21 cells assessed as cells accumulation at subG1 phase at 46 nM after 24 hrs by flow cytometry (reference value: 1.2%); format: functional
M21 [33] = assay: Induction of cell cycle arrest in human M21 cells assessed as cells accumulation at G0/G1 phase at 46 nM after 24 hrs by flow cytometry (reference value: 54.5%); format: functional
M21 [34] = assay: Induction of microtubule depolymerization and cytoskeleton disruption in human M21 cells at 46 nM after 16 hrs by immunofluorescence assay

Structure (SMILES)	IC50 (M21 [1]) [µM]	IC50 (MCF7) [µM]	IC50 [2] [µM]	IC50 (HT-29) [µM]	other results
CCNC(=O)Nc1ccc(/C=C\c2cc(C)cc(C)c2)cc1	16	17	15	11	–
Cc1cc(C)cc(/C=C/c2ccc(NC(=O)NCCCl)cc2)c1	> 20	19	> 20	11	–
O=C(NCCCl)Nc1ccc(/C=C/c2cccc(Cl)c2)cc1	> 20	20	> 20	12	–
Cc1cc(C)cc(/C=C/c2ccc(N3CCNC3=O)cc2)c1	17	16	> 20	14	–
COc1cc(/C=C/c2ccc(NC(=O)NCCCl)cc2)cc(OC)c1OC	> 20	20	> 20	9.5	–
Cc1cc(C)cc(/C=C\c2ccc(NC(=O)NCCCl)cc2)c1	0.71	0.86	0.7	0.51	Activity [3]: Active; Activity [4]: Active; Activity (M21 [5]): 5.7%; Activity (M21 [6]): 12.5%; Activity (M21 [7]): 13.2%; Activity (M21 [8]): Active; Activity (M21 [9]): 68.6%
COc1ccc(/C=C\c2cc(OC)c(OC)c(OC)c2)cc1O [COMBRETASTATIN A4]	0.0016	0.0021	–	0.56	Activity (M21 [10]): 91.4%; Activity (M21 [11]): Active; Activity (M21 [12]): 6.6%; Activity (M21 [13]): 4.5%; Activity (M21 [14]): 7.5%
O=C1NCCN1c1ccc(/C=C\c2cccc(Cl)c2)cc1	0.027	0.038	0.035	0.025	Activity (M21 [15]): Active; Activity (M21 [16]): 17.4%; inhibition [17]: Active; Activity (M21 [18]): 55.1%; Activity (M21 [19]): 13.6%; inhibition [20]: Active; Activity (M21 [21]): 13.9%; inhibition [22]: Active
CCNC(=O)Nc1ccc(/C=C\c2cccc(Cl)c2)cc1	35	32	31	26	–
O=C1NCCN1c1ccc(/C=C/c2cccc(Cl)c2)cc1	19	20	> 20	17	–
COc1cc(/C=C/c2ccc(N3CCNC3=O)cc2)cc(OC)c1OC	0.55	0.54	0.4	0.37	inhibition [23]: Active
CCNC(=O)Nc1ccc(/C=C/c2cccc(Cl)c2)cc1	> 20	20	> 20	> 20	–
CCNC(=O)Nc1ccc(/C=C\c2cc(OC)c(OC)c(OC)c2)cc1	21	21	29	21	–
CCNC(=O)Nc1ccc(/C=C/c2cc(OC)c(OC)c(OC)c2)cc1	29	17	16	12	–
COc1cc(/C=C\c2ccc(NC(=O)NCCCl)cc2)cc(OC)c1OC	0.95	1.4	1.4	0.68	Activity (M21 [24]): 85.5%; Activity (M21 [25]): Active; Activity (M21 [26]): 3.9%; Activity [27]: Active; Activity (M21 [28]): 5.8%; Activity (M21 [29]): 4.8%
Cc1cc(C)cc(/C=C\c2ccc(N3CCNC3=O)cc2)c1	0.01	0.023	0.015	0.0084	Activity (M21 [30]): 78.4%; inhibition [17]: Active; Activity (M21 [31]): 8%; Activity (M21 [32]): 8.2%; Activity (M21 [33]): 5.4%; inhibition [20]: Active; Activity (M21 [34]): Active; inhibition [22]: Active
CCNC(=O)Nc1ccc(/C=C/c2cc(C)cc(C)c2)cc1	> 20	20	> 20	> 20	–
COc1cc(/C=C\c2ccc(N3CCNC3=O)cc2)cc(OC)c1OC	0.0024	0.0026	0.0023	0.0017	Activity (M21 [10]): 84.6%; Activity (M21 [11]): Active; Activity (M21 [12]): 6.1%; inhibition [17]: Active; Activity (M21 [13]): 4.2%; Activity (M21 [14]): 5.1%; inhibition [20]: Active; inhibition [22]: Active
